For data set [1], the target named is T1, HsY430A mutant of Hs-SAHH (Homo sapiens, UniProt P23526, Y430A).
T1 sequence (P23526 1-432 Y430A): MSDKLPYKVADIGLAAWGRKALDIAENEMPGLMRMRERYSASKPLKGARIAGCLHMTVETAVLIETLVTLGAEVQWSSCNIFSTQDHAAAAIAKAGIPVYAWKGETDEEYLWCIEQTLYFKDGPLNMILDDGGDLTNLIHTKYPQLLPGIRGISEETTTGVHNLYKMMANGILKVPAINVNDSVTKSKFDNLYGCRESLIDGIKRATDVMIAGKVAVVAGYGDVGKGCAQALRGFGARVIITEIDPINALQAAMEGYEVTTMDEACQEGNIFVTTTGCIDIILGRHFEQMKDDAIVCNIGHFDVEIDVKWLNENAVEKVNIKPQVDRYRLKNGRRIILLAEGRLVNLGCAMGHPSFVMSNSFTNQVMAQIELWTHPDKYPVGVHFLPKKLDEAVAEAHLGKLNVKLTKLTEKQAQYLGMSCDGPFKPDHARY
Put plainly: cofactor content of isolated and reconstituted mutant enzyme. It is filed as binding.

The test system of data set [2] is TcK431A mutant of Tc-SAHH. Put plainly: cofactor content of isolated and reconstituted mutant enzyme. Format: binding, Trypanosoma cruzi. The method in brief:
(§1)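 Apo-enzyme preparation: mutants expressed in E. coli were precipitated three times with 80% (v/v) acid ammonium sulfate plus 2–5 mM DTT (pH 2.92, 3.12, then 7.2). Pellets were redissolved in 50 mM phosphate pH 7.2 with 1 mM EDTA. Apo protein (10 mg/mL) was incubated with 1 mM NAD+ or NADH for 12 h at 4 °C, then purified by Superdex 200 gel filtration.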

The test system of data set [3] is TcY435A mutant of Tc-SAHH. Described as above. Format: binding, Trypanosoma cruzi. The method in brief:
as §1

The test system of data set [4] is Tc-SAHH. Conditions: cited from earlier work.
In data set [5] the test system is Hs-SAHH. Conditions: cited from earlier work.
The target of data set [6] is Hs-SAHH. The conditions noted are these: 23 °C, pH 7.4, cited from earlier work.
The target in data set [7] is T1, HsY430A mutant of Hs-SAHH. Description: dissociation of NAD^+. It is filed as binding.
Data set [8] has as its target TcY435A mutant of Tc-SAHH. Put plainly: association kinetics of NAD^+ with apo-enzyme. Format: binding, Trypanosoma cruzi. Conditions: 23 °C, pH 7.4.
Data set [9] addresses Tc-SAHH. The conditions noted are these: 23 °C, pH 7.4, cited from earlier work.
For data set [10], the target named is T1, HsY430A mutant of Hs-SAHH. Put plainly: association kinetics of NAD^+ with apo-enzyme. Format: binding.
The test system of data set [11] is TcY435A mutant of Tc-SAHH. Put plainly: dissociation of NAD^+. Format: binding, Trypanosoma cruzi.
Data set [12] concerns the target K431A mutant of Trypanosoma cruzi S-adenosylhomocysteine hydrolase (TcK431A) (Trypanosoma cruzi). Put plainly: SEC.
The target of data set [13] is Y435A mutant of Trypanosoma cruzi S-adenosylhomocysteine hydrolase (TcY435A) (Trypanosoma cruzi). Description: SEC.
Data set [14] deals with the molecule itself. Put plainly: SEC.
Setting [15] is: enzyme as isolated from the expression system, HPLC.
Setting [16] is: Table 2 (23 °C, pH 7.4), value is 10^6 x koff.
[17] abbreviates: binding to non-functional sites of apo-SAHH.
Where [18] appears, read: read-out: Kf, binding to fully functional sites of holo-SAHH.
[19] abbreviates: read-out: Ko, binding to fully functional sites of apo-SAHH.
Where [20] appears, read: enzyme as isolated from the expression system, fluorescence.

Read-outs that look alike come from different tables or passages of the source.

Consider `NC(=O)C1=CN([C@@H]2O[C@H](COP(=O)(O)OP(=O)(O)OC[C@H]3O[C@@H](n4cnc5c(N)ncnc54)[C@H](O)[C@@H]3O)[C@@H](O)[C@H]2O)C=CC1` [NAD^+, β-nicotinamide adenine dinucleotide], for which the “active-site occupancy by NAD^+” value in [1] (setting [15]) was found to be 30 ± 5%; in [3] (setting [15]), 18 ± 1%. The “occupancy after reconstitution of apo-enzyme with NAD^+” value in [2] (attempted reconstitution) and in data set [3] (attempted reconstitution) was “no detectable occupancy” each time. Further, the koff is 1.1 ± 0.2 × 10^−4 s^−1 in data set [4] (24 °C, pH 7.4, wild-type enzyme); 1.9 ± 0.3 × 10^−5 s^−1 in data set [5] (30 °C, pH 7.4, wild-type enzyme); 4.2 ± 0.1 × 10^−4 s^−1 in [7] (30 °C, pH 7.4); 2.8 ± 0.2 × 10^−2 s^−1 in data set [11] (24 °C, pH 7.4). The “10^6koff” value in data set [4] (setting [16]) is 110 ± 20 s^−1; in data set [5] (setting [16]), 19 ± 3 s^−1; in data set [7] (setting [16]), 420 ± 10 s^−1. Also, the Ka was 19 ± 8 µM in [6] (setting [17]); 0.39 ± 0.04 mM in data set [8] (setting [17]); 3.8 ± 0.6 µM in data set [9] (setting [17]); 17 ± 2 µM in [10] (23 °C, pH 7.4, binding to non-functional sites of apo-SAHH). Besides, the “Kd, koff/(ka/Ka)” value is 0.007 ± 0.003 µM in data set [6]; 1000 ± 300 µM in data set [8]; 0.069 ± 0.018 µM in data set [9]; 0.75 ± 0.095 µM in [10] (23 °C, pH 7.4). The “10^−3kon” value is given as 1.9 ± 0.04 M^−1s^−1 in data set [6] (value is 10^−3 x kon); 0.68 ± 0.02 M^−1s^−1 in data set [9] (value is 10^−3 x kon); 0.54 ± 0.04 M^−1s^−1 in [10] (23 °C, pH 7.4, value is 10^−3 x kon). The Kd in data set [6] (read-out: Kd, koff/kon) is 0.01 ± 0.002 µM; in data set [6] (setting [18]), 1.4 ± 0.3 µM; in data set [6] (setting [19]), 33 ± 4 µM; in data set [8] (read-out: Kd, koff/kon), 1600 ± 200 µM; in [8] (setting [18]), 200 ± 30 µM; in data set [8] (setting [19]) it was 2600 ± 1000 µM. For the same molecule, the Kd was 0.161 ± 0.03 µM in [9] (read-out: Kd, koff/kon); 1.8 ± 0.4 µM in data set [9] (setting [18]); 38 ± 9 µM in data set [9] (setting [19]); 0.784 ± 0.064 µM in [10] (read-out: Kd, koff/kon, 23 °C, pH 7.4); 2 ± 0.3 µM in data set [10] (read-out: Kf, 23 °C, pH 7.4, binding to fully functional sites of holo-SAHH); 432 ± 93 µM in data set [10] (read-out: Ko, 23 °C, pH 7.4, binding to fully functional sites of apo-SAHH). Besides, the kon (as a rule, a measure of how fast the partners come together) in data set [8] stood at 18 ± 2 M⁻¹ s⁻¹. In data set [8] (binding and transformation of apo-sites to holo-sites), this molecule showed a ka/Ka of 29 ± 9 M⁻¹ s⁻¹. In data set [8] (transformation of non-functional apo-sites to functional holo-sites), the ka was determined as 11 ± 0.4 s⁻¹. The “n (Hill coefficient for Ko)” value in [10] (23 °C, pH 7.4, fast-binding sites) is 0.9 ± 0.1. Further, the “decrease of the on-rate, mutant vs wild type” value in data set [10] (HsY430A vs Hs-SAHH) worked out at 4 fold. Besides, the “10^3koff” value in [11] (Table 2 (23 °C, pH 7.4), value is 10^3 x koff) is listed as 28 ± 2 s^−1.
`NC(=O)C1=CN([C@@H]2O[C@H](COP(=O)(O)OP(=O)(O)OC[C@H]3O[C@@H](n4cnc5c(N)ncnc54)[C@H](O)[C@@H]3O)[C@@H](O)[C@H]2O)C=CC1` [NADH, β-nicotinamide adenine dinucleotide, reduced form]: the “occupancy after reconstitution of apo-enzyme with NADH” value is 94 ± 1% in data set [1] (1 mM NADH, 12 h, 4 °C, fluorescence); “no detectable occupancy” in [2] (attempted reconstitution); “no detectable occupancy” in [3] (attempted reconstitution). The “active-site occupancy by NADH” value in [1] (setting [20]) amounted to 86 ± 5%; in data set [2] (setting [20]) it was 1.30 ± 0.03%; in data set [3] (setting [20]) it was 90 ± 1%.
Regarding “K431A mutant of Trypanosoma cruzi S-adenosylhomocysteine hydrolase (TcK431A) (enzyme)”, in data set [12], the stoichiometry N (commonly the number of molecules, sites or subunits per partner or assembly) turned out to be 4.
In data set [13], “Y435A mutant of Trypanosoma cruzi S-adenosylhomocysteine hydrolase (TcY435A) (enzyme)” displayed a stoichiometry N of 4.

B1: Y430A mutant of human S-adenosylhomocysteine hydrolase (HsY430A) (enzyme)
chain: MSDKLPYKVADIGLAAWGRKALDIAENEMPGLMRMRERYSASKPLKGARIAGCLHMTVETAVLIETLVTLGAEVQWSSCNIFSTQDHAAAAIAKAGIPVYAWKGETDEEYLWCIEQTLYFKDGPLNMILDDGGDLTNLIHTKYPQLLPGIRGISEETTTGVHNLYKMMANGILKVPAINVNDSVTKSKFDNLYGCRESLIDGIKRATDVMIAGKVAVVAGYGDVGKGCAQALRGFGARVIITEIDPINALQAAMEGYEVTTMDEACQEGNIFVTTTGCIDIILGRHFEQMKDDAIVCNIGHFDVEIDVKWLNENAVEKVNIKPQVDRYRLKNGRRIILLAEGRLVNLGCAMGHPSFVMSNSFTNQVMAQIELWTHPDKYPVGVHFLPKKLDEAVAEAHLGKLNVKLTKLTEKQAQYLGMSCDGPFKPDHARY
Take B1: the “stoichiometry N” value in data set [14] was 4.

The values above are taken from PMC2962933 (Biochemistry, 2010).
